Reference: ChEMBL document CHEMBL2417469, “Synthesis of novel analogs of 2-pyrazoline obtained from [(7-chloroquinolin-4-yl)amino]chalcones and hydrazine as potential antitumor and antimalarial agents” (Eur J Med Chem, 2013)

Tests used:
Assay type in all cases: functional
MOLT-4 = experiment: Cytotoxicity against human MOLT4 cells after 48 hrs by SRB assay; conditions: MOLT-4, 48 h
Summary of the method: (§1)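 NCI 60-cell-line screen. Cells preincubated 24 h at 37 °C, 5% CO2; time-zero plates TCA-fixed. Compounds dissolved in DMSO and tested at five concentrations (100, 10, 1.0, 0.1, 0.01 µM) for 48 h continuous exposure. Adherent cells fixed with cold TCA (10% final), then SRB stained; absorbance at 515 nm. GI50, TGI and LC50 calculated from growth relative to time-zero and untreated controls.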

ACHN = experiment: Cytotoxicity against human ACHN cells after 48 hrs by SRB assay; conditions: for CC50: read-out: LC50 (the source's name); summary of the method: as §1
T47D = experiment: Cytotoxicity against human T47D cells after 48 hrs by SRB assay
Summary of the method: (§2)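 NCI 60-cell screen. Cells grew 24 h (37 °C, 5% CO2) before compound was added. Compounds were in DMSO and diluted in medium with gentamicin, then tested at five levels (100, 10, 1.0, 0.1, 0.01 µM) with 48 h continuous exposure. Adherent cells were fixed with TCA (10% final) and stained with 0.4% SRB, absorbance read at 515 nm. A time-zero plate was included. LC50 is the concentration giving 50% loss of protein relative to time zero.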

HCT-116 = experiment: Cytotoxicity against human HCT116 cells after 48 hrs by SRB assay; conditions: HCT-116, 48 h; summary of the method: as §1
RPMI-8226 = experiment: Cytotoxicity against human RPMI8226 cells after 48 hrs by SRB assay; conditions: RPMI-8226, 48 h; summary of the method: as §1
HT-29 = experiment: Cytotoxicity against human HT-29 cells after 48 hrs by SRB assay; conditions: HT-29, 48 h; summary of the method: as §1
Plasmodium falciparum = experiment: Antimalarial activity against Plasmodium falciparum NF54 infected in human serum at 20 ug/ml after 48 hrs by fluorometric method
Summary of the method: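 Asynchronous P. falciparum NF54 at 1.5–2% parasitemia, 5% hematocrit in RPMI with 10% human serum, exposed 48 h at 37 °C under 90% N2/5% CO2/5% O2 at the stated concentration; parasite DNA stained with ethidium bromide after proteinase K lysis; viability % = (Flu treated − medium)/(Flu untreated − medium) ×100; triplicate.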

OVCAR-5 = experiment: Cytotoxicity against human OVCAR5 cells after 48 hrs by SRB assay; conditions: OVCAR-5, 48 h; summary of the method: as §1
SK-MEL-28 = experiment: Cytotoxicity against human SK-MEL-28 cells after 48 hrs by SRB assay; conditions: SK-MEL-28, 48 h; for CC50: read-out: LC50 (the source's name); summary of the method: as §1
SK-OV-3 = experiment: Cytotoxicity against human SKOV3 cells after 48 hrs by SRB assay; conditions: SK-OV-3, 48 h; summary of the method: as §1
OVCAR-8 = experiment: Cytotoxicity against human OVCAR8 cells after 48 hrs by SRB assay; conditions: OVCAR-8, 48 h; summary of the method: as §1
U-251 = experiment: Cytotoxicity against human U251 cells after 48 hrs by SRB assay; conditions: U-251, 48 h; for CC50: read-out: LC50 (the source's name); summary of the method: as §2
SF-295 = experiment: Cytotoxicity against human SF295 cells after 48 hrs by SRB assay; conditions: SF-295, 48 h; summary of the method: as §1
K562 = experiment: Cytotoxicity against human K562 cells after 48 hrs by SRB assay; conditions: K562, 48 h; summary of the method: as §1
COLO 205 = experiment: Cytotoxicity against human COLO205 cells after 48 hrs by SRB assay; conditions: COLO 205, 48 h; summary of the method: as §1
Malme-3M = experiment: Cytotoxicity against human MALME-3M cells after 48 hrs by SRB assay; summary of the method: as §1
CCRF-CEM = experiment: Cytotoxicity against human CCRF-CEM cells after 48 hrs by SRB assay; summary of the method: as §1
RXF 393 = experiment: Cytotoxicity against human RXF393 cells after 48 hrs by SRB assay; conditions: RXF 393, 48 h; summary of the method: as §1
A498 = experiment: Cytotoxicity against human A498 cells after 48 hrs by SRB assay; conditions: A498, 48 h; for CC50: read-out: LC50 (the source's name); summary of the method: as §1
SW-620 = experiment: Cytotoxicity against human SW620 cells after 48 hrs by SRB assay; conditions: SW-620, 48 h; summary of the method: as §2
SR = experiment: Cytotoxicity against human SR cells after 48 hrs by SRB assay; summary of the method: as §2
SF-539 = experiment: Cytotoxicity against human SF539 cells after 48 hrs by SRB assay; conditions: SF-539, 48 h; for CC50: read-out: LC50 (the source's name); summary of the method: as §1
CAKI-1 = experiment: Cytotoxicity against human Caki1 cells after 48 hrs by SRB assay; conditions: CAKI-1, 48 h; summary of the method: as §1

O=CN1N=C(c2cccc(Nc3ccnc4cc(Cl)ccc34)c2)CC1c1ccc(Cl)cc1 (stereo not given)
GI50 (MOLT-4): 1920 nM | LC50 (MOLT-4): > 100000 nM | GI50 (ACHN): 5180 nM | CC50 (ACHN): > 100000 nM | GI50 (T47D): 2630 nM | LC50 (concentration giving 50% cell kill relative to time zero) (T47D): > 100000 nM | GI50 (HCT-116): 600 nM | LC50 (HCT-116): > 100000 nM | GI50 (RPMI-8226): 2450 nM | LC50 (concentration killing 50% of cells) (RPMI-8226): > 100000 nM | GI50 (HT-29): 480 nM | LC50 (HT-29): > 100000 nM | inhibition at 20 µg/mL (Plasmodium falciparum): 7% | GI50 (OVCAR-5): > 100000 nM | LC50 (OVCAR-5): > 100000 nM | GI50 (SK-MEL-28): 5630 nM | CC50 (SK-MEL-28): > 100000 nM | GI50 (SK-OV-3): 3480 nM | LC50 (concentration killing 50% of cells) (SK-OV-3): > 100000 nM | GI50 (OVCAR-8): 3800 nM | LC50 (50% net cell kill) (OVCAR-8): > 100000 nM | GI50 (U-251): 1290 nM | CC50 (U-251): > 100000 nM | GI50 (SF-295): 1060 nM | LC50 (SF-295): > 100000 nM | GI50 (K562): 410 nM | LC50 (concentration killing 50% of cells) (K562): > 100000 nM | GI50 (COLO 205): 1390 nM | LC50 (COLO 205): > 100000 nM | GI50 (Malme-3M): 1630 nM | LC50 (Malme-3M): > 100000 nM | GI50 (CCRF-CEM): 2340 nM | LC50 (concentration killing 50% of cells relative to time zero) (CCRF-CEM): > 100000 nM | GI50 (RXF 393): 3080 nM | LC50 (concentration killing 50% of cells) (RXF 393): > 100000 nM | GI50 (A498): 830 nM | CC50 (A498): > 100000 nM | GI50 (SW-620): 560 nM | LC50 (SW-620): > 100000 nM | GI50 (SR): 370 nM | LC50 (SR): > 100000 nM | GI50 (SF-539): 3780 nM | CC50 (SF-539): > 100000 nM | GI50 (CAKI-1): 950 nM | LC50 (CAKI-1): > 100000 nM

O=CN1N=C(c2cccc(Nc3ccnc4cc(Cl)ccc34)c2)CC1c1ccccc1 (stereo not given)
GI50 (MOLT-4): 390 nM | LC50 (MOLT-4): > 100000 nM | GI50 (ACHN): 860 nM | CC50 (ACHN): > 100000 nM | GI50 (T47D): 340 nM | LC50 (concentration giving 50% cell kill relative to time zero) (T47D): > 100000 nM | GI50 (HCT-116): 390 nM | LC50 (HCT-116): 4750 nM | GI50 (RPMI-8226): 490 nM | LC50 (concentration killing 50% of cells) (RPMI-8226): > 100000 nM | GI50 (HT-29): 320 nM | LC50 (HT-29): 4320 nM | inhibition at 20 µg/mL (Plasmodium falciparum): 0% | GI50 (OVCAR-5): 1380 nM | LC50 (OVCAR-5): > 100000 nM | GI50 (SK-MEL-28): 760 nM | CC50 (SK-MEL-28): > 100000 nM | GI50 (SK-OV-3): 330 nM | LC50 (concentration killing 50% of cells) (SK-OV-3): > 100000 nM | GI50 (OVCAR-8): 510 nM | LC50 (50% net cell kill) (OVCAR-8): 56000 nM | GI50 (U-251): 370 nM | CC50 (U-251): 5070 nM | GI50 (SF-295): 370 nM | LC50 (SF-295): 41200 nM | GI50 (K562): 260 nM | LC50 (concentration killing 50% of cells) (K562): > 100000 nM | GI50 (COLO 205): 360 nM | LC50 (COLO 205): 7920 nM | GI50 (Malme-3M): 370 nM | LC50 (Malme-3M): > 100000 nM | GI50 (CCRF-CEM): 370 nM | LC50 (concentration killing 50% of cells relative to time zero) (CCRF-CEM): > 100000 nM | GI50 (RXF 393): 390 nM | LC50 (concentration killing 50% of cells) (RXF 393): > 100000 nM | GI50 (A498): 230 nM | CC50 (A498): > 100000 nM | GI50 (SW-620): 350 nM | LC50 (SW-620): > 100000 nM | GI50 (SR): 200 nM | LC50 (SR): > 100000 nM | GI50 (SF-539): 310 nM | CC50 (SF-539): 35700 nM | GI50 (CAKI-1): 330 nM | LC50 (CAKI-1): 35300 nM

COc1ccc(C2CC(c3cccc(Nc4ccnc5cc(Cl)ccc45)c3)=NN2C=O)cc1 (stereo not given)
GI50 (MOLT-4): 490 nM | LC50 (MOLT-4): > 100000 nM | GI50 (ACHN): 870 nM | CC50 (ACHN): > 100000 nM | GI50 (T47D): 530 nM | LC50 (concentration giving 50% cell kill relative to time zero) (T47D): > 100000 nM | GI50 (HCT-116): 380 nM | LC50 (HCT-116): 38100 nM | GI50 (RPMI-8226): 16700 nM | LC50 (concentration killing 50% of cells) (RPMI-8226): > 100000 nM | GI50 (HT-29): 340 nM | LC50 (HT-29): > 100000 nM | inhibition at 20 µg/mL (Plasmodium falciparum): 4.1% | GI50 (OVCAR-5): 3510 nM | LC50 (OVCAR-5): > 100000 nM | GI50 (SK-MEL-28): 960 nM | CC50 (SK-MEL-28): > 100000 nM | GI50 (SK-OV-3): 700 nM | LC50 (concentration killing 50% of cells) (SK-OV-3): > 100000 nM | GI50 (OVCAR-8): 950 nM | LC50 (50% net cell kill) (OVCAR-8): > 100000 nM | GI50 (U-251): 450 nM | CC50 (U-251): 41800 nM | GI50 (SF-295): 320 nM | LC50 (SF-295): > 100000 nM | GI50 (K562): 290 nM | LC50 (concentration killing 50% of cells) (K562): > 100000 nM | GI50 (COLO 205): 450 nM | LC50 (COLO 205): 13900 nM | GI50 (Malme-3M): 740 nM | LC50 (Malme-3M): > 100000 nM | GI50 (CCRF-CEM): 680 nM | LC50 (concentration killing 50% of cells relative to time zero) (CCRF-CEM): > 100000 nM | GI50 (RXF 393): 850 nM | LC50 (concentration killing 50% of cells) (RXF 393): > 100000 nM | GI50 (A498): 260 nM | CC50 (A498): > 100000 nM | GI50 (SW-620): 360 nM | LC50 (SW-620): > 100000 nM | GI50 (SR): 240 nM | LC50 (SR): > 100000 nM | GI50 (SF-539): 610 nM | CC50 (SF-539): 66200 nM | GI50 (CAKI-1): 330 nM | LC50 (CAKI-1): 100000 nM
